Test results reported in ChEMBL document CHEMBL1155662, “New phloroglucinol derivatives from Hypericum papuanum” (2000).
≈ marks a conversion by molar mass, not a printed value.

Assays:
Format in all cases: functional
Bacillus cereus = experiment: Antibacterial activity against Bacillus cereus ATCC 10702 after 20 hrs by MTT assay; conditions: ATCC 10702, 20 h
Procedure, shortened: (§1)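 Twofold broth doubling-dilution in nutrient broth. Overnight 37 °C cultures diluted to about 10^5 cells/mL. Compounds from 1 mg/mL MeOH stocks were dried in the first wells, then redissolved in DMSO, broth and culture before serial dilution. Plates held 20 h at 37 °C in a moist atmosphere. 0.25% aqueous MTT was added and plates reincubated 4 h; violet turbid wells scored as living bacteria.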

[1] = system: Staphylococcus epidermidis; experiment: Antibacterial activity against Staphylococcus epidermidis ATCC 12228 after 20 hrs by MTT assay; conditions: ATCC 12228, 20 h; procedure, shortened: as §1
Micrococcus luteus = experiment: Antibacterial activity against Micrococcus luteus ATCC 9341 after 20 hrs by MTT assay; conditions: ATCC 9341, 20 h; procedure, shortened: as §1

Row | Structure (SMILES) | MIC (Bacillus cereus) [µg/mL] | MIC [1] [µg/mL] | MIC (Micrococcus luteus) [µg/mL]
1 | C=C(C)[C@H]1CC23C(=O)C(C(=O)C(C)C)=C(O)[C@](C)(C[C@H]2C1(C)C)C3=O [LALIBINONE B] | 64 (≈ 186 µM) | 128 (≈ 372 µM) | 64 (≈ 186 µM)
2 | CC(C)C(=O)C1=C(O)[C@]2(C)C[C@H]3C(C)(C)CCC3(C1=O)C2=O [LALIBINONE E] | > 128 | > 256 | > 128

Further lines, results first:

Row | MIC (Bacillus cereus) [µg/mL] | MIC [1] [µg/mL] | MIC (Micrococcus luteus) [µg/mL] | Structure (SMILES)
3 | 2 (≈ 6.19 µM) | 4 (≈ 12.4 µM) | 1 (≈ 3.09 µM) | O=C(N[C@H](CO)[C@H](O)c1ccc([N+](=O)[O-])cc1)C(Cl)Cl [CHLORAMPHENICOL]
4 | 64 (≈ 186 µM) | 64 (≈ 186 µM) | 64 (≈ 186 µM) | C=C(C)[C@@H]1CC23C(=O)C(C(=O)C(C)C)=C(O)[C@](C)(C[C@H]2C1(C)C)C3=O [LALIBINONE A]
5 | 16 (≈ 44.6 µM) | 32 (≈ 89.3 µM) | 64 (≈ 179 µM) | C=C(C)[C@@H]1CC23C(=O)[C@@](C)(C[C@H]2C1(C)C)C(=O)C(C(=O)C(C)CC)=C3O (stereo partly drawn) [LALIBINONE C]
6 | 16 (≈ 44.6 µM) | 32 (≈ 89.3 µM) | 64 (≈ 179 µM) | C=C(C)[C@H]1CC23C(=O)[C@@](C)(C[C@H]2C1(C)C)C(=O)C(C(=O)C(C)CC)=C3O (stereo partly drawn) [LALIBINONE D]
